Measurements from ChEMBL document CHEMBL1134591, “N-Aryl sulfonyl homocysteine hydroxamate inhibitors of matrix metalloproteinases: further probing of the S(1), S(1)', and S(2)' pockets” (J Med Chem, 2001).

What was measured:
Interstitial collagenase = biological target: T1, Interstitial collagenase (Homo sapiens, UniProt P03956); experiment: In vitro inhibition of human matrix metalloprotease-1
T1 sequence (P03956 whole entry): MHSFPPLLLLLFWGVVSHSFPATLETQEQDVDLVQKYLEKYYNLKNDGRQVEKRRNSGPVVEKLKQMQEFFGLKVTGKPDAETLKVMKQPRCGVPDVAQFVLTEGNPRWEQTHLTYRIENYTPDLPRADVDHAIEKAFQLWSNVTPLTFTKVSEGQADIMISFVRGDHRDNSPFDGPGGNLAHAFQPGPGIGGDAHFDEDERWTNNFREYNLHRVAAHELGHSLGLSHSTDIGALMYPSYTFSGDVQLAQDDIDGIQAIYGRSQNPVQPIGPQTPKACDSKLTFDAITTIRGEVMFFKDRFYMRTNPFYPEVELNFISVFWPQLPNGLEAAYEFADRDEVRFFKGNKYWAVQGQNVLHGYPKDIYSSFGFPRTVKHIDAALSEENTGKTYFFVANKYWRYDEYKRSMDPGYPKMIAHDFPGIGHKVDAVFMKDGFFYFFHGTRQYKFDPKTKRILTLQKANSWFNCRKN

[1] = biological target: Matrix metalloproteinase-9 (Homo sapiens, UniProt P14780); experiment: In vitro inhibition of human matrix metalloprotease-9
Chain of Matrix metalloproteinase-9 (P14780 whole entry): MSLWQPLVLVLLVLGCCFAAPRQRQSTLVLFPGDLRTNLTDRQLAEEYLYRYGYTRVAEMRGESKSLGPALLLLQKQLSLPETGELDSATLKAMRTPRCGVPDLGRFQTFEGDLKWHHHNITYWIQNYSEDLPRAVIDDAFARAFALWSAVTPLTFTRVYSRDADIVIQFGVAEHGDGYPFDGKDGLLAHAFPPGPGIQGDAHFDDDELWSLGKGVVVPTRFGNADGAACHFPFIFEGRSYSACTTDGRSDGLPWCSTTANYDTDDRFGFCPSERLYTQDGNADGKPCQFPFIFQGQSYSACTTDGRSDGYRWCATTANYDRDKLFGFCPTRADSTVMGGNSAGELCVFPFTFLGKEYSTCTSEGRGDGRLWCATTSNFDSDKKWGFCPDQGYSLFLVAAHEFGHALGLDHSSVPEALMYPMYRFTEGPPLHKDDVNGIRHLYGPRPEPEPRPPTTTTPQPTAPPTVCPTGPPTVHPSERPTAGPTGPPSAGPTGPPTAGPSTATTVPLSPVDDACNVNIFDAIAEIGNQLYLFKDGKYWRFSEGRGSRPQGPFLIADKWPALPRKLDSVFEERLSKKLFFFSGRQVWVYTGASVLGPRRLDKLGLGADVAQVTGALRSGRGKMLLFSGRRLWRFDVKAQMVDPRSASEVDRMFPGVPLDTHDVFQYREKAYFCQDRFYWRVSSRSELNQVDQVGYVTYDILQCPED
Method in brief: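 APMA-activated enzyme, fluorogenic quenched peptide substrate Dnp-Pro-Cha-Gly-Cys(Me)-His-Ala-Lys(Nma)-NH₂, cleaved between Gly and Cys; inhibition read as substrate cleavage, reported as IC50 (nM).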

Stromelysin-1 = Stromelysin-1 (Homo sapiens, UniProt P08254); experiment: In vitro inhibitory activity against matrix metalloprotease-3
Chain of Stromelysin-1 (P08254 whole entry): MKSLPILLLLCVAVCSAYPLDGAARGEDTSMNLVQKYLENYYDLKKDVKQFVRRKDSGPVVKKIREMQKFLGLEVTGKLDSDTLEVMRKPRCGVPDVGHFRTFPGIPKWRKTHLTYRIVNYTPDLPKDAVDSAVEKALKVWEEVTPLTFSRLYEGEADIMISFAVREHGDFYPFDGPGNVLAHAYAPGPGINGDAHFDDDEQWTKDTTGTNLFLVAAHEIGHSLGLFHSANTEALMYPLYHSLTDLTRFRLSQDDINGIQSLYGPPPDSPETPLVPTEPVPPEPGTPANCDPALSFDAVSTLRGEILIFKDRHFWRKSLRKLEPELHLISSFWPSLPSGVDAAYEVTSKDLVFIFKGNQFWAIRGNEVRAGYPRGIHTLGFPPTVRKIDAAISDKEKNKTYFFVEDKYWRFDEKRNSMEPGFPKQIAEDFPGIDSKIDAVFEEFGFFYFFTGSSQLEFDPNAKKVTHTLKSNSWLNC
Method in brief: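 MMP-3 activated with APMA (4-aminophenylmercuric acetate); cleavage of quenched fluorogenic substrate (7-methoxycoumarin-4-yl)-Arg-Pro-Lys-Pro-Tyr-Ala-Nva-Trp-Met-Lys(Dnp)-NH₂ at the Ala–Nva bond monitored; IC50 (nM) derived.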

[2] = biological target: 72 kDa type IV collagenase (Homo sapiens, UniProt P08253); experiment: In vitro inhibition of human matrix metalloprotease-2
Chain of 72 kDa type IV collagenase (P08253 whole entry): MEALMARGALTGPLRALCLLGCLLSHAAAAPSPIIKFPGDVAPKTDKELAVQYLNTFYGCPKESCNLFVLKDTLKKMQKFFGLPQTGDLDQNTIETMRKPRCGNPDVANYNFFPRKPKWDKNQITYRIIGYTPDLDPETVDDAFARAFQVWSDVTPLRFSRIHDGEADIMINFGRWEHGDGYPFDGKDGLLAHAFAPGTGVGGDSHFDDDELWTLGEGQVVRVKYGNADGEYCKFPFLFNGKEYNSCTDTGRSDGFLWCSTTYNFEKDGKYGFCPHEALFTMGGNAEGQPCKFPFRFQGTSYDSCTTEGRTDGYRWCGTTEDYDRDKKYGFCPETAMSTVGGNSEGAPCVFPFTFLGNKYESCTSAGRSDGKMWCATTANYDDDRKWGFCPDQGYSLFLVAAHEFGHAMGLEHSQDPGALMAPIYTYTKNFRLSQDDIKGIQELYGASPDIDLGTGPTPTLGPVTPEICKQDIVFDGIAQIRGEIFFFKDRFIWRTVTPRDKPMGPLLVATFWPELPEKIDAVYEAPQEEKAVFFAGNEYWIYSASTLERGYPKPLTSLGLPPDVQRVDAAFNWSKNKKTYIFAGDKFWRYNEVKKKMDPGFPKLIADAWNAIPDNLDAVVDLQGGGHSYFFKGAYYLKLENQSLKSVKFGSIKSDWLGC

Collagenase 3 = Collagenase 3 (Homo sapiens, UniProt P45452); experiment: In vitro inhibition of human matrix metalloprotease-13

`COc1ccc(CNC(=O)CN(C(CCSCc2ccccc2)C(=O)NO)S(=O)(=O)c2ccc(OC)cc2)cc1` (centres undefined) was tested, and the IC50 (Interstitial collagenase) was 19 nM, the IC50 [1] was 0.2 nM and the IC50 (Stromelysin-1) was 0.9 nM. For the same molecule, the IC50 [2] was 0.7 nM and the IC50 (Collagenase 3) was 0.7 nM.
Molecule `COc1ccc(S(=O)(=O)N(CC(C)C)C(CCSCc2c(F)c(F)c(F)c(F)c2F)C(=O)NO)cc1` (centres undefined) has an IC50 [1] of 149 nM, an IC50 (Stromelysin-1) of 705 nM and an IC50 [2] of 1810 nM. It also gave an IC50 (Collagenase 3) of 407 nM.
In the case of `COc1ccc(S(=O)(=O)N(CC(C)C)C(CCSCc2ccc(-c3ccccc3)cc2)C(=O)NO)cc1` (centres undefined), the IC50 [1] is reported as 0.2 nM, the IC50 (Stromelysin-1) is reported as 20 nM and the IC50 [2] is reported as 30 nM.
Work on `COc1ccc(S(=O)(=O)N(CC(=O)NC2CCCCC2)C(CCSCc2ccccc2)C(=O)NO)cc1` (centres undefined) yielded an IC50 (Interstitial collagenase) of 16 nM, an IC50 [1] of 0.2 nM and an IC50 (Stromelysin-1) of 1.6 nM. The IC50 [2] was 1 nM and the IC50 (Collagenase 3) was 0.8 nM.
`COc1ccc(S(=O)(=O)N(CC(=O)NCc2ccccc2)C(CCSCc2ccccc2)C(=O)NO)cc1` (centres undefined) was tested, and the IC50 (Interstitial collagenase) was 51 nM, the IC50 [1] was 0.2 nM and the IC50 (Stromelysin-1) was 1.6 nM. The IC50 [2] was 0.7 nM and the IC50 (Collagenase 3) was 0.5 nM.
For `COc1ccc(S(=O)(=O)N(CC(C)C)C(CCS(=O)(=O)Cc2ccccc2)C(=O)NO)cc1` (centres undefined), the IC50 (Interstitial collagenase) was 396 nM, the IC50 [1] was 0.9 nM and the IC50 (Stromelysin-1) was 10.3 nM. For the same molecule, the IC50 [2] was 4.22 nM and the IC50 (Collagenase 3) was 11.8 nM.
Work on `COc1ccc(S(=O)(=O)N(CC(C)C)C(CCSCc2ccccc2)C(=O)NO)cc1` (centres undefined) yielded an IC50 (Interstitial collagenase) of 104 nM, an IC50 [1] of less than 0.1 nM and an IC50 (Stromelysin-1) of 0.7 nM. It also gave an IC50 [2] of 0.7 nM and an IC50 (Collagenase 3) of 12 nM.
With `CC(C)CN(C(CCSCc1ccccc1)C(=O)NO)S(=O)(=O)c1ccc(Oc2ccccc2)cc1` (centres undefined) the IC50 [1] was 0.5 nM, the IC50 (Stromelysin-1) was 4.2 nM and the IC50 [2] was 1.6 nM. For the same molecule, the IC50 (Collagenase 3) was 3.2 nM.
Work on `COc1ccc(S(=O)(=O)N(CC(C)C)C(CCSCc2ccc(OCc3ccccc3)cc2)C(=O)NO)cc1` (centres undefined) yielded an IC50 [1] of 8 nM and an IC50 (Stromelysin-1) of 29 nM.
`CCC(C(=O)NO)N(CC(C)C)S(=O)(=O)c1ccc(OC)cc1` (centres undefined) gave an IC50 (Interstitial collagenase) of 384 nM, an IC50 [1] of 7 nM and an IC50 (Stromelysin-1) of 45 nM. The IC50 [2] was 53 nM and the IC50 (Collagenase 3) was 96 nM.
In the case of `COc1ccc(S(=O)(=O)N(CC(C)C)C(CCSCc2cccc(OC)c2)C(=O)NO)cc1` (centres undefined), the IC50 (Interstitial collagenase) is reported as 297 nM, the IC50 [1] is reported as 3.2 nM and the IC50 (Stromelysin-1) is reported as 5.7 nM. For the same molecule, the IC50 [2] was 3.78 nM and the IC50 (Collagenase 3) was 5.3 nM.
`COc1ccc(S(=O)(=O)N(CC(=O)NC(c2ccccn2)c2ccccn2)C(CCSCc2ccccc2)C(=O)NO)cc1` (centres undefined) was tested, and the IC50 (Interstitial collagenase) was 39 nM, the IC50 [1] was 0.2 nM and the IC50 (Stromelysin-1) was 1.1 nM. The IC50 [2] was 0.4 nM and the IC50 (Collagenase 3) was 0.4 nM.
For `COc1ccc(S(=O)(=O)N(CC(=O)N2CCOCC2)C(CCSCc2ccccc2)C(=O)NO)cc1` (centres undefined), the IC50 (Interstitial collagenase) was 532 nM, the IC50 [1] was 29 nM and the IC50 (Stromelysin-1) was 195 nM. It also gave an IC50 [2] of 16 nM and an IC50 (Collagenase 3) of 23 nM.
Work on `COc1ccc(S(=O)(=O)N(CC(C)C)C(CCSCc2cccnc2)C(=O)NO)cc1` (centres undefined) yielded an IC50 (Interstitial collagenase) of 126 nM, an IC50 [1] of 3 nM and an IC50 (Stromelysin-1) of 6.2 nM. For the same molecule, the IC50 [2] was 6.3 nM and the IC50 (Collagenase 3) was 16.2 nM.
For `COc1ccc(S(=O)(=O)N(CC(=O)NCc2cccnc2)C(CCSCc2ccccc2)C(=O)NO)cc1` (centres undefined), the IC50 [1] was 0.2 nM, the IC50 (Stromelysin-1) was 2.2 nM and the IC50 [2] was 1.2 nM. It also gave an IC50 (Collagenase 3) of 1.1 nM.
With `CC(C)CN(C(CCSCc1ccccc1)C(=O)NO)S(=O)(=O)c1ccc(Br)cc1` (centres undefined) the IC50 (Interstitial collagenase) was 164 nM, the IC50 [1] was 4.3 nM and the IC50 (Stromelysin-1) was 15.1 nM. It also gave an IC50 [2] of 16 nM and an IC50 (Collagenase 3) of 14 nM.
With `CC(C)CN(C(CCSCc1ccccc1)C(=O)NO)S(=O)(=O)c1ccc(-c2ccccc2)cc1` (centres undefined) the IC50 [1] was 2.5 nM, the IC50 (Stromelysin-1) was 90 nM and the IC50 [2] was 4.1 nM. It also gave an IC50 (Collagenase 3) of 3.8 nM.
With `COc1ccc(S(=O)(=O)N(CC(C)C)C(CCSCc2ccsc2)C(=O)NO)cc1` (centres undefined) the IC50 (Interstitial collagenase) was 188 nM, the IC50 [1] was 1 nM and the IC50 (Stromelysin-1) was 5.4 nM. The IC50 [2] was 3.2 nM and the IC50 (Collagenase 3) was 5.1 nM.
Work on `COc1ccc(S(=O)(=O)N(CC(=O)NC(C2CCCCC2)C2CCCCC2)C(CCSCc2ccccc2)C(=O)NO)cc1` (centres undefined) yielded an IC50 [1] of 1.88 nM and an IC50 [2] of 8.82 nM.
In the case of `COc1ccc(S(=O)(=O)N(CC(=O)NCC2CCCCC2)C(CCSCc2ccccc2)C(=O)NO)cc1` (centres undefined), the IC50 [1] is reported as 0.01 nM and the IC50 [2] is reported as 0.3 nM.
`COc1ccc(S(=O)(=O)N(CC(=O)NCc2cc(OC)cc(OC)c2)C(CCSCc2ccccc2)C(=O)NO)cc1` (centres undefined) showed an IC50 (Interstitial collagenase) of 36 nM, an IC50 [1] of 0.6 nM and an IC50 (Stromelysin-1) of 4.7 nM. For the same molecule, the IC50 [2] was 1.6 nM and the IC50 (Collagenase 3) was 2.3 nM.
Molecule `COc1ccc(S(=O)(=O)N(CC(=O)NC(c2ccccc2)c2ccccc2)C(CCSCc2ccccc2)C(=O)NO)cc1` (centres undefined) has an IC50 [1] of 0.5 nM, an IC50 (Stromelysin-1) of 3.7 nM and an IC50 [2] of 2.3 nM. For the same molecule, the IC50 (Collagenase 3) was 4.5 nM.
`COc1ccc(S(=O)(=O)N(CC(=O)NCc2c(OC)cc(OC)cc2OC)C(CCSCc2ccccc2)C(=O)NO)cc1` (centres undefined) gave an IC50 (Interstitial collagenase) of 49 nM, an IC50 [1] of 0.3 nM and an IC50 (Stromelysin-1) of 2.5 nM. The IC50 [2] was 1.2 nM and the IC50 (Collagenase 3) was 1.6 nM.
